We go through 24 compounds from ChEMBL document CHEMBL1157624, “Targeting Alzheimer's disease: Novel indanone hybrids bearing a pharmacophoric fragment of AP2238” (Bioorg Med Chem, 2010).

pIC50, pKi: −log10 of the molar value.

The pIC50 is the IC50 on a negative log10 scale, so that one unit is a factor of ten. As a reminder, the inhibition is how much of the control response was suppressed. As a reminder, the pKi is the Ki on a negative log10 scale, so that one unit is a factor of ten.

Assay [1] concerns the target T1, Acetylcholinesterase (Homo sapiens, UniProt P22303). Nature of the assay: Inhibition of human recombinant AChE preincubated for 20 mins before substrate addition by Ellman's method. A general note: DTNB colorimetry detects thiols as they appear.
In another assay the target is Cholinesterase (Homo sapiens, UniProt P06276). Kind of assay: Inhibition of human BuChE preincubated for 20 mins before substrate addition by Ellman's method. The procedure, abridged:
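Ellman assay using BuChE from human serum at 0.02 unit/mL in 0.1 M potassium phosphate pH 8.0 with 340 µM DTNB. Compound and enzyme preincubated 20 min at 37 °C, then 550 µM butyrylthiocholine iodide added. Blank lacks enzyme. Five concentrations chosen to give 20–80% inhibition, each in triplicate. IC50 read graphically from log concentration vs % inhibition. Mean of two independent measurements.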

Another assay is filed under the species Homo sapiens. Nature of the assay: Selectivity ratio of IC50 for human BuChE to human recombinant AChE. The procedure, abridged: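 Ellman assay in 0.1 M potassium phosphate pH 8.0 with 340 µM DTNB, enzyme at 0.02 unit/mL: human recombinant AChE with 550 µM acetylthiocholine, serum-derived human BuChE with 550 µM butyrylthiocholine. Compounds preincubated with enzyme 20 min at 37 °C. IC50 from five-point curves run in triplicate, mean of two experiments. Ratio = IC50 BuChE / IC50 AChE.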

The target of assay [2] is T1, Acetylcholinesterase. Nature of the assay: Inhibition of human recombinant AChE-induced amyloid beta (1-40) aggregation at 100 uM by thioflavin T fluorescence assay. The procedure, abridged: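 Abeta40, lyophilised from HFIP and dissolved in DMSO, held at final 230 µM. Co-incubated with human recombinant AChE at final 2.30 µM (Abeta:AChE 100:1), with or without inhibitor at final 100 µM. Incubation 24 h at room temperature in 0.215 M sodium phosphate pH 8.0, run in duplicate. ThT read in glycine–NaOH pH 8.5 at ex 446/em 490 nm, subtracting ThT and AChE background. % inhibition = 100 − (IFi/IFo × 100).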

Assay [3] in a line: Inhibition of amyloid beta (1-42) self-aggregation at 10 uM after 24 hrs by thioflavin T-based fluorometric assay. The procedure, abridged: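 Abeta42 from stable 500 µM stock, incubated at final 50 µM in 10 mM phosphate buffer pH 8.0 with 10 mM NaCl, 30 °C for 24 h, with or without compound at 10 µM. Diluted into 50 mM glycine–NaOH pH 8.5 with 1.5 µM thioflavin T. Fluorescence read by 300 s scan at ex 446/em 490 nm, plateau values averaged after ThT background subtraction. % inhibition taken from ± inhibitor intensity ratio.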

Assay [4] concerns the target T1, Acetylcholinesterase. Nature of the assay: Inhibition of human recombinant AChE-mediated hydrolysis of acetylcholine by Lineweaver-Burke plot analysis. The procedure, abridged: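 Steady-state kinetics on human recombinant AChE with acetylthiocholine as substrate at low concentrations (0.60–0.06 mM) and inhibitor at increasing concentrations (range 0–50 nM). Initial velocities were plotted as 1/v versus 1/[ATCh]. Plots were fitted by weighted least squares, taking the variance of v as a constant percentage of v, to estimate the competitive inhibition constant Ki.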

T1 sequence (P22303 whole entry): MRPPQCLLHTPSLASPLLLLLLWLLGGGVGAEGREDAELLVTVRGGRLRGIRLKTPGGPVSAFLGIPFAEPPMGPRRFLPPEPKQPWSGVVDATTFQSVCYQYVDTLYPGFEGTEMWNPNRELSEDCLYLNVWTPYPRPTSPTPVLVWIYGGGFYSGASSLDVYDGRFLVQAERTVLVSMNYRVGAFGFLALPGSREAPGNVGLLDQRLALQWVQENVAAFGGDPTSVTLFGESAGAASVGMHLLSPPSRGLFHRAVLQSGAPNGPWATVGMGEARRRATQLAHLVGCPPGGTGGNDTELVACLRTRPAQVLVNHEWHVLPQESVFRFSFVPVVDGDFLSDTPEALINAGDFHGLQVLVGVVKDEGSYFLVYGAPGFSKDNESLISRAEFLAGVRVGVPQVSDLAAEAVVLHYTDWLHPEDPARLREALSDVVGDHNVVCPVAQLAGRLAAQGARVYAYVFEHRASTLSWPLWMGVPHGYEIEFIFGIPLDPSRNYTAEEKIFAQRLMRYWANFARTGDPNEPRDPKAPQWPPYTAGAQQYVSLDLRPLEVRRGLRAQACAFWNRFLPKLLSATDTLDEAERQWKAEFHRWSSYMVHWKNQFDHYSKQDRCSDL
Cholinesterase, sequence (P06276 whole entry): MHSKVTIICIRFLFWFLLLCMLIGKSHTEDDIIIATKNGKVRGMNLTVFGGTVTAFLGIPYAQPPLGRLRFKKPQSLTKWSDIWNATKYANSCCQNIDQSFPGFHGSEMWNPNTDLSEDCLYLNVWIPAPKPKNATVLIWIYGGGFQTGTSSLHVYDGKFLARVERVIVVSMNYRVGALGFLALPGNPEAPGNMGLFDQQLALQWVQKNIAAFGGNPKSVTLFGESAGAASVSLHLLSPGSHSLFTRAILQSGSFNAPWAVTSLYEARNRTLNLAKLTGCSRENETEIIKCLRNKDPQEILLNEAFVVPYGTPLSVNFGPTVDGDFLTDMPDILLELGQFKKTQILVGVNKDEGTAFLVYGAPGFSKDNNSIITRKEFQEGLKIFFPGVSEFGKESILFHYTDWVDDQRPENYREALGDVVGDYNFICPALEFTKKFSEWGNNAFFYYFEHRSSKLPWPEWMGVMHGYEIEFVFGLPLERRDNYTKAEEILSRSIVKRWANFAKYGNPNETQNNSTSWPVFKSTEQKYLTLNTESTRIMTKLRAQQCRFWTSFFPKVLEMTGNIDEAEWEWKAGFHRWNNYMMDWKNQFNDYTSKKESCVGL

`CCN(CC)CCCCOc1ccc2c(c1)C/C(=C\c1ccc(CN(C)Cc3ccccc3)cc1)C2=O`: the figures for the pIC50 at Acetylcholinesterase [1] and on Cholinesterase were 5.40 and 4.64, respectively. Moreover, the Ratio IC50 in the assay filed under Homo sapiens came to 5.8.

In the case of `CCN(CC)CCOc1ccc2c(c1)C/C(=C\c1ccc(CN(C)Cc3ccccc3)cc1)C2=O`, the pIC50 at Acetylcholinesterase [1] was 5.54; against Cholinesterase it was 4.65. For the same compound, in the assay listed under Homo sapiens, the Ratio IC50 was found to be 7.76.

As to `COc1ccc2c(c1)CC/C(=C\c1ccc(CN(C)Cc3ccccc3)cc1)C2=O`, the pIC50 was 6.96 on Acetylcholinesterase [1] and 4.04 against Cholinesterase. The Ratio IC50 in the assay filed under Homo sapiens is 820.

In the case of `CCN(CC)CCCOc1ccc2c(c1)C/C(=C\c1ccc(CN(C)Cc3ccccc3)cc1)C2=O`, the pIC50 on Acetylcholinesterase [1] was 5.79; against Cholinesterase it was 4.94. For the same compound, the Ratio IC50 in the assay listed under Homo sapiens was found to be 7.08.

On to `CCN(Cc1ccccc1)Cc1ccc(/C=C2\Cc3ccc(OC)cc3C2=O)cc1`, for which the pIC50 on Acetylcholinesterase [1] is 5.31; against Cholinesterase, 4.01. In the assay filed under Homo sapiens, the Ratio IC50 turned out to be 19.9.

For the compound `CCN(CC)CCCCOc1ccc2c(c1)C(=O)/C(=C/c1ccc(CN(C)Cc3ccccc3)cc1)C2`, the pIC50 on Acetylcholinesterase [1] was 6.05; at Cholinesterase, 5.45. Further, the Ratio IC50 in the assay filed under Homo sapiens stood at 3.95.

For `CN(Cc1ccccc1)Cc1ccc(/C=C2\Cc3ccccc3C2=O)cc1`, the pIC50 is 4.93 on Acetylcholinesterase [1] and 4.52 at Cholinesterase. For the same compound, in the assay filed under Homo sapiens, the Ratio IC50 turned out to be 2.55.

`COc1cc2c(cc1OC)C(=O)/C(=C/c1ccc(CN(C)Cc3ccccc3)cc1)C2`: the figures for the pIC50 at Acetylcholinesterase [1] and on Cholinesterase were 5.94 and 3.84, respectively. Besides, the Ratio IC50 in the assay filed under Homo sapiens turned out to be 126.

Consider `CCN(CC)CCCCCOc1ccc2c(c1)CC/C(=C\c1ccc(CN(C)Cc3ccccc3)cc1)C2=O`, for which the results for the pIC50 on Acetylcholinesterase [1] and at Cholinesterase were 7.25 and 5.09, respectively. Also, the Ratio IC50 in the assay filed under Homo sapiens was 144. The inhibition on Acetylcholinesterase [2] worked out at 42.9%; in assay [3], 26.4%.

Take `CN(Cc1ccccc1)Cc1ccc(/C=C2\CCc3cc(OCCCCCN4CCCCC4)ccc3C2=O)cc1`: the pIC50 at Acetylcholinesterase [1] is 7.28; at Cholinesterase, 5.30. Moreover, the Ratio IC50 in the assay listed under Homo sapiens was determined as 96.3. For the same compound, the pKi at Acetylcholinesterase [4] was 7.21. For the same compound, the figures for the inhibition (at Acetylcholinesterase [2]; in assay [3]) were 48.3% and 26.9%, respectively.

`COc1ccc2c(c1)C(=O)/C(=C/c1ccc(CN(C)Cc3ccccc3)cc1)C2`: the values for the pIC50 at Acetylcholinesterase [1] and at Cholinesterase were 6.20 and 5.10, respectively. Also, in the assay filed under Homo sapiens, the Ratio IC50 amounted to 12.6. Besides, the inhibition (at Acetylcholinesterase [2]; in assay [3]) was less than 5% in each case.

In the case of `CN(Cc1ccccc1)Cc1ccc(/C=C2\Cc3ccc(OCCCCCN4CCCCC4)cc3C2=O)cc1`, the pIC50 at Acetylcholinesterase [1] was 6.70; at Cholinesterase, 5.11. For the same compound, the Ratio IC50 in the assay filed under Homo sapiens came out at 38.5. The inhibition at Acetylcholinesterase [2] amounted to 46.8%; in assay [3], 27.9%.

As for `CCN(CC)CCCCCOc1ccc2c(c1)C(=O)/C(=C/c1ccc(CN(C)Cc3ccccc3)cc1)C2`, the negative-log IC50 (pIC50) at Acetylcholinesterase [1] is 6.72; against Cholinesterase, 5.57. For the same compound, in the assay filed under Homo sapiens, the Ratio IC50 turned out to be 14.2. The inhibition was found to be 29.7% on Acetylcholinesterase [2] and 27.7% in assay [3].

As for `COc1cc2c(cc1OC)C(=O)/C(=C/c1ccc(CN(C)Cc3ccccc3)cc1)CC2`, the pIC50 is 6.74 at Acetylcholinesterase [1] and 4.14 against Cholinesterase. For the same compound, the Ratio IC50 in the assay filed under Homo sapiens came to 404.

For `CCN(CC)CCCOc1ccc2c(c1)C(=O)/C(=C/c1ccc(CN(C)Cc3ccccc3)cc1)C2`, the values for the pIC50 on Acetylcholinesterase [1] and against Cholinesterase were 5.88 and 4.92, respectively. Moreover, the Ratio IC50 in the assay filed under Homo sapiens is 9.01.

Consider `CCN(CC)CCOc1ccc2c(c1)C(=O)/C(=C/c1ccc(CN(C)Cc3ccccc3)cc1)C2`, for which the negative-log IC50 (pIC50) on Acetylcholinesterase [1] is 5.82; at Cholinesterase, 4.92. The Ratio IC50 in the assay filed under Homo sapiens worked out at 7.77.

For the compound `COc1cc2cc(-c3ccc(CN(C)Cc4ccccc4)cc3)c(=O)oc2cc1OC`, the Ratio IC50 in the assay listed under Homo sapiens is 1110. In assay [3], the inhibition was less than 5%.

For `CN(Cc1ccccc1)Cc1ccc(/C=C2\Cc3ccc(OCCCCN4CCOCC4)cc3C2=O)cc1`, the negative-log IC50 (pIC50) was 6.05 at Acetylcholinesterase [1] and 4.00 against Cholinesterase. The Ratio IC50 in the assay filed under Homo sapiens was determined as 112.

As to `COc1ccc2c(c1)C/C(=C\c1ccc(CN(C)Cc3ccccc3)cc1)C2=O`, the pIC50 at Acetylcholinesterase [1] was 4.54; on Cholinesterase, 4.68. The Ratio IC50 in the assay filed under Homo sapiens worked out at 0.73.

In the case of `COc1cc2c(cc1OC)C(=O)C(CC1CCN(Cc3ccccc3)CC1)C2` (stereo not given), in assay [3], the inhibition was less than 5%.

Consider `CN(Cc1ccccc1)Cc1ccc(/C=C2\Cc3ccc(OCCCCN4CCCCC4)cc3C2=O)cc1`, for which the pIC50 on Acetylcholinesterase [1] is 6.74; against Cholinesterase, 5.00. In the assay filed under Homo sapiens, the Ratio IC50 was 55.5.

Regarding `COc1ccc2c(c1)C(=O)/C(=C/c1ccc(CN(C)Cc3ccccc3)cc1)CC2`, the pIC50 was 5.27 on Acetylcholinesterase [1] and 3.87 on Cholinesterase. For the same compound, the Ratio IC50 in the assay filed under Homo sapiens worked out at 25.1.

As for `CCN(CC)CCCCCCCOc1ccc2c(c1)C(=O)/C(=C/c1ccc(CN(C)Cc3ccccc3)cc1)C2`, the pIC50 at Acetylcholinesterase [1] is 6.29; at Cholinesterase, 4.48. Also, the Ratio IC50 in the assay listed under Homo sapiens worked out at 64.7.

In the case of `CCN(CC)CCCCCCOc1ccc2c(c1)C(=O)/C(=C/c1ccc(CN(C)Cc3ccccc3)cc1)C2`, the pIC50 was 6.42 at Acetylcholinesterase [1] and 4.69 against Cholinesterase. For the same compound, the Ratio IC50 in the assay listed under Homo sapiens is 53.9.
